CXCR6 block: blocks human CXCR6 beta-arrestin recruitment; inhibition, % at 20 µM; 360,000 tested, 0.36% active; AID 602244; O00574; CHO-K1 PathHunter CXCR6 beta-arrestin, luminescence; in the data active = inhibition above about 34%, passing the limit was not always enough;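 note: antagonist mode with CXCL16 agonist at 10 nM final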
Target sequence (O00574 whole entry, looked up): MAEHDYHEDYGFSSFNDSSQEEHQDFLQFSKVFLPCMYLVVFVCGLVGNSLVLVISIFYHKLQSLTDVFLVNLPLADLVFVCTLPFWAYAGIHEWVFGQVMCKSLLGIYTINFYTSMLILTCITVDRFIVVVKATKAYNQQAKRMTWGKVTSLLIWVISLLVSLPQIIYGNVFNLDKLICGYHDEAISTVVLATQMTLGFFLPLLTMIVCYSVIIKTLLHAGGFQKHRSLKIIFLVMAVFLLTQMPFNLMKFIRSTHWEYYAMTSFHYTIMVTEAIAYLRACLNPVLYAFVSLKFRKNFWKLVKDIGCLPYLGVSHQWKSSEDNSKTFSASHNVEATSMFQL
APJ antag: APJ receptor antagonism; P35414; CHO-K1 APJ beta-arrestin complementation, luminescence; inhibition, % at 20 µM; 330,000 tested, 0.32% active;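 active = inhibition above about 40% at 20 µM, limit read from the data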;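 note: cells challenged with 10 nM apelin-13 agonist together with compound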
CCR6 antag: antagonists of human CCR6 receptor; inhibition, % at 20 µM; CHO-K1 CCR6 PathHunter beta-arrestin, luminescence, CCL20-stimulated; P51684; 340,000 tested, 0.49% active;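 active = compounds whose inhibition of the agonist-driven luminescence signal at 20 µM reaches about 50%, limit read from the data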;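 note: cells stimulated with CCL20 at 14 nM final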
APJ agonist: agonists of human APJ apelin receptor; CHO-K1 APJ PathHunter beta-arrestin, luminescence; 0% DMSO wells, 100% apelin; activation, % at 20 µM; 330,000 tested, 0.11% active; AID 2520;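 active = activation more than six SD over the plate average, tested at 20 µM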
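Assay system – PathHunter CHO-K1 APJ (AGTRL-1) beta-arrestin reporter cells · Compound – one dose, 20 µM compound, 1% DMSO · Timing – compound 90 min 25 °C, reagent 1 h · Measured by – luminescence from split beta-galactosidase complementation, Galacton Star/Emerald II substrate · Measure – beta-arrestin recruitment to APJ as agonist activity, luminescent signal · Benchmarks – DMSO vs Apelin-13 10 nM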
EBI2 antag: antagonists of human EBI2 receptor | inhibition, % at 5 µM | 360,000 tested, 0.81% active | AID 651636 | P32249 | EBI2 beta-arrestin recruitment, luminescence, 7a,25-OHC stimulated; in the data active = inhibition above about 38%;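 note: enzyme fragment complementation signal reports receptor beta-arrestin coupling in cells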
Target sequence (P32249 whole entry, looked up, the tested form may be a part): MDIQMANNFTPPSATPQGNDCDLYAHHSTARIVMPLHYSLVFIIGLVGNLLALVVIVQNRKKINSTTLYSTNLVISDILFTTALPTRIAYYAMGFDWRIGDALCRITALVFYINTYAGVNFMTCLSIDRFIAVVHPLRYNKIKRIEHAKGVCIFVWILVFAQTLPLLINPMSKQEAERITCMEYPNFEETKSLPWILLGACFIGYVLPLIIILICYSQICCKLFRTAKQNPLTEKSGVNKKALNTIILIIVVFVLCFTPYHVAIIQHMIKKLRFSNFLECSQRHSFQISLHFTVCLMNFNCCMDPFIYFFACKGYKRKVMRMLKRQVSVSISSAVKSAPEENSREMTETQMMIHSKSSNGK
CXCR6 antag conf: CXCR6 antagonism confirmation, single concentration; 700 tested, 65% active; inhibition, % at 20 µM; shares compounds with CXCR6 block; CHO-K1 CXCR6 PathHunter beta-arrestin, luminescence;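 active = mean inhibition over four retests above 40%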;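 note: receptor stimulated with 10 nM CXCL16 agonist; beta-galactosidase fragment complementation upon beta-arrestin recruitment to receptor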
EBI2 antag conf: confirmation of human EBI2 receptor antagonists; shares compounds with EBI2 antag; EBI2 beta-arrestin luminescence, 7a,25-OHC antagonism; inhibition, % at 5 µM; 2,400 tested, 29% active;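 active = inhibition of at least 50%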
EBI2 agonist: counter-screen for EBI2 antagonists: EBI2 agonist activity; 2,400 tested, under 10 active; AID 652000; EBI2-expressing cells, agonist mode, luminescence, 60 min; 0% vehicle, 100% 7α,25-dihydroxycholesterol control; activation, % at 5 µM; shares compounds with EBI2 antag;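 active = activation of at least 50%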
bGal cs: counter-screen for EBI2 antagonists: E. coli beta-galactosidase inhibition | shares compounds with EBI2 antag | purified beta-galactosidase, luminescent Galacton Star, 15 min | inhibition, % at 5 µM | 2,400 tested, 1% active | AID 652176;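 active = replicate-average signal at least 3 plate SD below neutral wells, shown as high inhibition, flagging enzyme-inhibiting false positives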;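 note: higher means stronger loss of beta-gal luminescence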
Each line names hits and unclear results; the compound was inactive in the other large screens (follow-up assays come after a bar, where shown). Rows were chosen to be rich in hits. Some 1.5% of all compounds tested hit in one or more screens of this group.

Cc1ccc(C)c(C(=O)NCCN(C)C)c1	none
COc1ccnc(CSC(N)=Nc2ccccc2C(F)(F)F)c1	none
CCOc1ccc(CCN2C(=S)N([C@@H](CC(C)C)CN3CCC[C@@H]3CN3C(=S)NC[C@@H]3CC(C)C)C[C@@H]2Cc2ccc(O)cc2)cc1	EBI2 antag 47 (no result: APJ antag, CCR6 antag, APJ agonist) | EBI2 antag conf inactive | EBI2 agonist inactive | bGal cs inactive
NS(=O)(=O)c1ccc(CCNC(=O)CCNC(=O)c2ccco2)cc1	none
CC(C)c1ccc(NC(=O)C2CC(=O)Nc3nc4ccccc4n32)cc1 (centres undefined)	none
CSc1ccc(/C=N/NC(=O)CN2CCN(Cc3ccc(Cl)cc3)CC2)cc1	EBI2 antag 50 | EBI2 antag conf inactive | EBI2 agonist inactive | bGal cs inactive
COC(=O)C[C@H]1N(S(=O)(=O)c2ccc(C)cc2)C(C(C)C)CC1(C(=O)OC)C(=O)OC (some centres undefined)	none (no result: CXCR6 block, APJ antag, CCR6 antag, APJ agonist)
Cc1cccc(Oc2ncc(-c3ccc(Cl)cc3)cn2)c1	EBI2 antag 44 | EBI2 antag conf inactive | EBI2 agonist inactive | bGal cs inactive
CCN(C(=O)Cn1cc(C(F)(F)F)ccc1=O)C1CCS(=O)(=O)C1 (centres undefined)	none (no result: APJ antag, CCR6 antag, APJ agonist)
O=C(CCNC(=O)c1ccco1)NCCc1ccc(Cl)cc1	CXCR6 block 40 | CXCR6 antag conf inactive
COc1ccc(C(=O)NC(=S)Nc2ccc(N3CCN(C(C)=O)CC3)cc2)cc1[N+](=O)[O-]	none
CN(Cc1ccccc1)C(=O)COc1ccc2ccccc2c1	EBI2 antag 90 | EBI2 antag conf 87 | EBI2 agonist inactive | bGal cs inactive
Cc1cc2c(cc1C)-c1c(ssc1=Nc1ccc(S(N)(=O)=O)cc1)C(C)(C)N2	EBI2 antag 53 | EBI2 antag conf 58 | EBI2 agonist inactive | bGal cs inactive
COc1ccc(NC(=O)C2CCC(CNS(=O)(=O)c3cccs3)CC2)cc1OC (centres undefined)	none
CCN(CC(=O)Nc1c(F)cccc1F)C(=O)/C=C/c1ccc(Br)s1	none
CCOC(=O)C(Sc1cc(-c2ccccc2)nc2ncnn12)C(C)=O (centres undefined)	none
Cc1ccc(C)c(OCCC(=O)N2CCN(S(=O)(=O)c3cc(F)ccc3F)CC2)c1	EBI2 antag 46 | EBI2 antag conf inactive | EBI2 agonist inactive | bGal cs inactive
Cc1noc(C)c1S(=O)(=O)Nc1ccc2c(c1)C(=O)N([C@H](C)CO)C[C@H](C)[C@@H](CN(C)C(=O)NC1CCCCC1)O2	none
CSCCC(NC(=O)/C(=C\c1ccc(Cl)cc1)NC(=O)c1ccccc1)C(=O)O (centres undefined)	none
O=C(Nc1ccccc1)c1ccc(Nc2c([N+](=O)[O-])cc([N+](=O)[O-])c3ccccc23)cc1	CXCR6 block 56, APJ antag 75, CCR6 antag 84, EBI2 antag 49 | CXCR6 antag conf 67 | EBI2 antag conf inactive | EBI2 agonist inactive | bGal cs inactive
CCCNC(=O)c1cc2c(c(-c3cccc(-c4ccc(F)cc4)c3)n1)[C@H](CCO)N(S(=O)C(C)(C)C)C2 (some centres undefined)	EBI2 antag 61 (no result: APJ antag, CCR6 antag, APJ agonist) | EBI2 antag conf inactive | EBI2 agonist inactive | bGal cs inactive
Cn1nnc2c[n+](CC(=O)c3ccc4ccccc4c3)cc(Br)c21	EBI2 antag 66 | EBI2 antag conf 67 | EBI2 agonist inactive | bGal cs inactive
COc1ccc(NS(=O)(=O)c2ccc(F)c(F)c2F)cc1S(=O)(=O)N1CCOCC1	none
CC(C)C[C@@H](CN1CCCC1CN1C(=S)NC[C@@H]1Cc1ccccc1)N1C[C@H](Cc2ccccc2)N(CCc2ccccc2)C1=S (some centres undefined)	none (no result: APJ antag, CCR6 antag, APJ agonist)
CC(C)(C)OC(=O)C(C)(C)Sc1nnc(N)s1	none
O=C(NCCc1ccccc1)c1ccc(CS(=O)Cc2ccc(Cl)cc2)o1 (centres undefined)	EBI2 antag 60 | EBI2 antag conf inactive | EBI2 agonist inactive | bGal cs inactive
Cc1ccc(/C=N/NC(=O)Cc2cccn2C)cc1	EBI2 antag 46 | EBI2 antag conf inactive | EBI2 agonist inactive | bGal cs inactive
COc1ccccc1N1CCN(C(=O)c2cc(-c3ccccc3)on2)CC1	EBI2 antag 63 | EBI2 antag conf 54 | EBI2 agonist inactive | bGal cs inactive
CCCCOC(=O)Nc1nnc(/C=C/c2ccc(OC)cc2)s1	EBI2 antag 55 | EBI2 antag conf inactive | EBI2 agonist inactive | bGal cs inactive
COc1ccc(CCNC(=O)[C@H](C)NC(=O)N2CCn3c2nc2ccccc23)cc1OC	none
CCOc1ccc(/C=N/OCC(=O)NC(c2ccccc2)c2ccccc2)cc1	EBI2 antag 79 | EBI2 antag conf 60 | EBI2 agonist inactive | bGal cs inactive
CNC(=S)N1N=C(c2ccc(OC)cc2)CC1c1ccc(N(C)C)cc1 (centres undefined)	EBI2 antag 87 | EBI2 antag conf 81 | EBI2 agonist inactive | bGal cs inactive
COc1ccc(-c2c(C(=O)c3ccccc3)[nH]c(N)c2C(=O)c2ccc(Br)cc2)cc1OC	CXCR6 block 61, EBI2 antag 42 (no result: APJ antag, CCR6 antag, APJ agonist) | CXCR6 antag conf 65 | EBI2 antag conf inactive | EBI2 agonist inactive | bGal cs inactive
COc1ccc(NC(=O)N2CCN(C(=O)C3CCCO3)CC2)cc1 (centres undefined)	none
O=C(/C=C/c1ccc(Cl)cc1)N(Cc1ccccc1)c1ccccn1	EBI2 antag 41 | EBI2 antag conf inactive | EBI2 agonist inactive | bGal cs inactive
Cc1cc(C)nc(N/N=C/C2=C(O)CC(c3ccc(F)cc3)CC2=O)n1 (centres undefined)	CXCR6 block 60, CCR6 antag 78, EBI2 antag 57 | CXCR6 antag conf inactive | EBI2 antag conf 67 | EBI2 agonist inactive | bGal cs inactive
COC(=O)c1ccc(N=c2sc(C(=O)OC)cc(=O)n2C)cc1	EBI2 antag 66 (no result: APJ antag, APJ agonist) | EBI2 antag conf 78 | EBI2 agonist inactive | bGal cs inactive
CC(C)C[C@@H](CN1CCC[C@@H]1CN1C(=S)NC[C@@H]1Cc1ccc(O)cc1)N1C[C@H](Cc2ccc(O)cc2)N(CCc2ccccc2)C1=S	EBI2 antag 74 (no result: APJ antag, CCR6 antag, APJ agonist) | EBI2 antag conf inactive | EBI2 agonist inactive | bGal cs inactive
COc1ccc(OCC(=O)N2CCN(S(=O)(=O)c3ccc(Cl)s3)CC2)cc1	EBI2 antag 87 | EBI2 antag conf 79 | EBI2 agonist inactive | bGal cs inactive
COc1ccc(C(NC(=O)C2CCN(CCOc3ccc(Cl)cc3)CC2)c2cccs2)cc1 (centres undefined)	EBI2 antag 46 (no result: APJ antag, CCR6 antag, APJ agonist) | EBI2 antag conf inactive | EBI2 agonist inactive | bGal cs inactive
Cc1ccc(C(=O)O/N=C/c2c(N3CCOCC3)n(C)c3ccccc23)cc1	none
CC(C)(C)c1ccc(C(=S)N2CCN(c3ccccc3)CC2)cc1	EBI2 antag 58 | EBI2 antag conf inactive | EBI2 agonist inactive | bGal cs inactive
